Results as given in article PMC6916675 (Cancer Management and Research, 2019).
“Also recorded” adds a separate entry of the source.

How the values were obtained:
[1] = system: advanced solid or hematologic malignancies; assay: Antitumor efficacy; assay type: in vivo, human
Procedure, shortened: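 Investigators assessed response by RECIST 1.1, RANO, updated IWCLL or PCWG2 criteria. Solid tumours were restaged by CT or MRI after cycles 2, 4, 6, 9 and 12, every 6 cycles thereafter, and at end of treatment. Patients meeting IWCLL criteria but with persistent lymphocytosis were classed non-IWCLL. Best overall response frequency was tabulated. BA/FE substudy: 12 solid-tumour patients (GBM excluded).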

pAKT = assay: Immunohistochemistry of paired tumor biopsies, pAKT; assay type: in vivo, human; conditions: before treatment vs after approximately 15 days of treatment
mTORC2 (pAKT.S473) = assay: pAKT biomarker inhibition in stimulated blood monocytes; assay type: in vivo, human
Procedure, shortened: (§1)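 Blood sampled predose and up to 5 hrs postdose on cycle 1 days 1 and 15, plus around tumour biopsy (days 15–21). Markers: p4E-BP1 T37/T46 (mTORC1) and pAKT S473 (mTORC2). In Part B, CD14+ monocytes were stimulated with anti-IgD plus lipopolysaccharide (37°C, 15 min) and analysed by flow cytometry. Signal was expressed as molecules of equivalent fluorescein.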

[2] = Urinary excretion of CC-115; assay type: in vivo, human; conditions: for Fe (fraction excreted unchanged in urine), mean (CV%) / Urine Ae24, mean (CV%): first dose
[3] = Bioavailability/food effect; assay type: in vivo, human; conditions: single oral dose with high-fat meal vs fasted
p4EBP1 = assay: Immunohistochemistry of paired tumor biopsies, p4EBP1; assay type: in vivo, human; conditions: before treatment vs after approximately 15 days of treatment
[4] = Plasma pharmacokinetics of CC-115; assay type: in vivo, human; conditions: for AUC(0-inf) / Vd/F / AUC / Cmax / Tmax: human, plasma, oral; for Cmax: Plasma Cmax, mean (CV%); for Tmax: Plasma Tmax, median (min, max)
[5] = Safety and tolerability in Phase I patients; assay type: in vivo, human
[6] = Distribution of CC-115 to GBM tumor tissue; assay type: in vivo; conditions: human, GBM tumor tissue and plasma, oral, 10 mg BID
mTORC1 (p4E-BP1.T37/T46) = assay: p4E-BP1 biomarker inhibition in stimulated blood monocytes; assay type: in vivo, human
Procedure, shortened: as §1

[7] = Part A, efficacy evaluable n=39
[8] = Part A, repeat once-daily administration
[9] = patient with endometrial cancer (complete response)
[10] = 8 mg, first dose, 8 mg QD, n = 6
[11] = 8 mg, multiple doses, 8 mg QD, n = 7
[12] = 10 mg, first dose, 10 mg BID, n = 6
[13] = 10 mg, multiple doses, 10 mg BID, n = 7
[14] = 15 mg, first dose, 15 mg BID, n = 6
[15] = 15 mg, multiple doses, 15 mg BID, n = 5
[16] = 16 mg, first dose, 16 mg QD, n = 6
[17] = 16 mg, multiple doses, 16 mg QD, n = 8
[18] = 25 mg, first dose, 25 mg QD, n = 7
[19] = 25 mg, multiple doses, 25 mg QD, n = 5
[20] = 40 mg, first dose, 40 mg QD, n = 6
[21] = 40 mg, multiple doses, 40 mg QD, n = 4

Structure (SMILES): CCN1C(=O)CNc2ncc(-c3ccc(-c4nc[nH]n4)nc3C)nc21 [CC-115]
- Stable disease, patients ([1]; BA/FE substudy): 4 patients
- Partial response (unconfirmed), patients ([1]; BA/FE substudy, breast carcinoma (5 patients)): 2 patients
- Stable disease, patients ([1]; BA/FE substudy, breast malignancies): 1 patients
- Stable disease, patients ([1]; BA/FE substudy, ovarian malignancies): 2 patients
- Stable disease, patients ([1]; BA/FE substudy, rectal malignancies): 1 patients
- Disease control rate (DCR) [1, 7]: 51%
- Overall response rate (ORR) [1, 7]: 5%
- 6-month PFS ([1]; Part B, CLL/SLL): 86%
- Best response of SD by IWCLL and non-IWCLL criteria ([1]; Part B, CLL/SLL, June 2017): 25%
- PR by IWCLL criteria ([1]; Part B, CLL/SLL, June 2017): 25%
- PR by non-IWCLL criteria (persistent lymphocytosis) ([1]; Part B, CLL/SLL, June 2017): 38%
- Best response of SD ([1]; Part B, CRPC, 11 efficacy evaluable patients): 64%
- 6-month PFS rate ([1]; Part B, ES): 0%
- Best response of SD ([1]; Part B, ES n=9): 22%
- Best response of nonprogression ([1]; Part B, GBM, 14 evaluable patients): 21%
- Best response of SD ([1]; Part B, HNSCC n=17): 53%
- Time in complete remission / tumor-free ([1]; one patient with endometrial cancer, 10 mg BID reduced to 8 mg BID): > 4 years
- Inhibition of pAKT in paired tumor biopsies (pAKT): Moderate, not statistically significant, inhibition
- Median biomarker (pAKT) (mTORC2 (pAKT.S473); 10 mg BID cohort, after 3 hrs): 84%
- Dose above which mTORC2 (pAKT) was inhibited in peripheral blood monocytes (mTORC2 (pAKT.S473); [8]): > 4 mg QD
- Median decrease of pAKT (mTORC2 (pAKT.S473); Part B, 10 mg BID, day 15): 80%
- Inhibition of pAKT (mTORC2 (pAKT.S473); [9]): 85%
- Time for which pAKT inhibition was sustained (mTORC2 (pAKT.S473); postdose): at least 5 hrs
- Excreted in urine ([2]; Part A): Less than 1%
- Fe (fraction excreted unchanged in urine), mean (CV%) ([2]; 8 mg QD, n = 6): 0.25 (66) %
- Urine Ae24, mean (CV%) ([2]; 8 mg QD, n = 6): 19,748 (66) ng
- Fe (fraction excreted unchanged in urine), mean (CV%) ([2]; 10 mg BID, n = 6): 0.53 (108) %
- Urine Ae24, mean (CV%) ([2]; 10 mg BID, n = 6): 53,259 (108) ng
- Fe (fraction excreted unchanged in urine), mean (CV%) ([2]; 15 mg BID, n = 6): 0.72 (53) %
- Urine Ae24, mean (CV%) ([2]; 15 mg BID, n = 6): 107,283 (53) ng
- Fe (fraction excreted unchanged in urine), mean (CV%) ([2]; 16 mg QD, n = 6): 0.33 (108) %
- Urine Ae24, mean (CV%) ([2]; 16 mg QD, n = 6): 52,491 (108) ng
- Fe (fraction excreted unchanged in urine), mean (CV%) ([2]; 25 mg QD, n = 7): 0.41 (79) %
- Urine Ae24, mean (CV%) ([2]; 25 mg QD, n = 7): 103,312 (79) ng
- Fe (fraction excreted unchanged in urine), mean (CV%) ([2]; 40 mg QD, n = 6): 0.34 (55) %
- Urine Ae24, mean (CV%) ([2]; 40 mg QD, n = 6): 136,157 (55) ng
- Decrease in Cmax on co-administration of the tablet with food [3]: ~ 40%
- Delay in Tmax on co-administration of the tablet with food [3]: 3.5 h
- Total exposure (AUC∞) fed versus fasted [3]: similar; also recorded: comparable
- Inhibition of p4EBP1 in paired tumor biopsies (p4EBP1): Moderate, not statistically significant, inhibition
- AUC(0-inf) ([4]; 8 mg): 237 ng·h/mL
- Vd/F ([4]; 8 mg): 294 L
- AUC ([4]; 8 mg, Plasma AUC12, mean (CV%), first dose, 8 mg QD, n = 6): 180 ng·h/mL
- AUC ([4]; 8 mg, Plasma AUC24, mean (CV%), first dose, 8 mg QD, n = 6): 236 ng·h/mL
- Cmax [4, 10]: 36.1 ng/mL
- Cmax [4, 11]: 40.9 ng/mL
- Tmax [4, 10]: 1.5 h
- Tmax [4, 11]: 1.5 h
- AUC(0-inf) ([4]; 10 mg): 605 ng·h/mL
- Vd/F ([4]; 10 mg): 189 L
- Cmax [4, 12]: 51.8 ng/mL
- Cmax [4, 13]: 75.2 ng/mL
- Tmax [4, 12]: 2.25 h
- Tmax [4, 13]: 1.42 h
- AUC(0-inf) ([4]; 15 mg): 1310 ng·h/mL
- Vd/F ([4]; 15 mg): 173 L
- Cmax [4, 14]: 134 ng/mL
- Cmax [4, 15]: 162 ng/mL
- Tmax [4, 14]: 1.04 h
- Tmax [4, 15]: 1.52 h
- AUC(0-inf) ([4]; 16 mg): 625 ng·h/mL
- Vd/F ([4]; 16 mg): 264 L
- Cmax [4, 16]: 88.7 ng/mL
- Cmax [4, 17]: 118 ng/mL
- Tmax [4, 16]: 2.95 h
- Tmax [4, 17]: 1.65 h
- AUC(0-inf) ([4]; 25 mg): 1910 ng·h/mL
- Vd/F ([4]; 25 mg): 149 L
- Cmax [4, 18]: 173 ng/mL
- Cmax [4, 19]: 198 ng/mL
- Tmax [4, 18]: 3 h
- Tmax [4, 19]: 1.52 h
- AUC(0-inf) ([4]; 40 mg): 2130 ng·h/mL
- Vd/F ([4]; 40 mg): 201 L
- Cmax [4, 20]: 167 ng/mL
- Cmax [4, 21]: 244 ng/mL
- Tmax [4, 20]: 2.25 h
- Tmax [4, 21]: 3 h
- Increase of Cmax and AUC∞ with dose ([4]; single and multiple doses ranging from 4 to 40 mg): linear, dose-proportional
- Drug-related AE: diarrhea ([5]; Part A): 25%
- Drug-related AE: fatigue ([5]; Part A): 50%
- Drug-related AE: hyperglycemia ([5]; Part A): 23%
- Drug-related AE: nausea ([5]; Part A): 41%
- Drug-related AE: vomiting ([5]; Part A): 41%
- Grade 3 toxicities, patients ([5]; Part A): 41%
- Grade 3 toxicity: fatigue ([5]; Part A): 7%
- Grade 3 toxicity: hypertriglyceridemia ([5]; Part A): 5%
- Grade 3 toxicity: hypophosphatemia ([5]; Part A): 7%
- Grade 3 toxicity: maculopapular rash ([5]; Part A): 5%
- Grade 3 toxicity: stomatitis ([5]; Part A): 5%
- Patients requiring dose reduction from initially assigned dose levels ([5]; Part A): 39%
- Patients requiring drug interruption ([5]; Part A): 93%
- Patients who discontinued treatment due to AEs ([5]; Part A): 7%
- Patients with ≥1 drug-related AE ([5]; Part A): 93%
- Dose-limiting toxicities (increased transaminases and stomatitis) ([5]; Part A, 15 mg BID): 2 DLTs
- Dose-limiting toxicity (thrombocytopenia), patients ([5]; Part A, 16 mg QD): 1 patient
- Dose-limiting toxicity (stomatitis), patients ([5]; Part A, 25 mg QD): 1 patient
- Dose-limiting toxicities (hyperglycemia, asthenia, and fatigue), patients ([5]; Part A, 40 mg QD): 2 of 6 patients
- Maximum-tolerated dose (MTD) ([5]; Part A, once-daily schedule): 25 mg QD
- Non-tolerated dose (NTD) ([5]; Part A, once-daily schedule): 40 mg QD
- Maximum-tolerated dose (MTD) ([5]; Part A, twice-daily schedule): 10 mg BID
- Non-tolerated dose (NTD) ([5]; Part A, twice-daily schedule): 15 mg BID
- Patients requiring ≥1 dose reduction, range over cohorts ([5]; Part B overall): 40–93%
- Patients with dose reductions ([5]; Part B, GBM): 93%
- Kp [6]: 0.713
- Median biomarker (p4E-BP1) (mTORC1 (p4E-BP1.T37/T46); 10 mg BID cohort, after 3 hrs): 35%
- Dose above which mTORC1 (p4E-BP1) was inhibited in peripheral blood monocytes (mTORC1 (p4E-BP1.T37/T46); [8]): > 4 mg QD
- Median decrease of p4E-BP1 (mTORC1 (p4E-BP1.T37/T46); Part B, 10 mg BID, day 15): 34%
- Inhibition of p4E-BP1 (mTORC1 (p4E-BP1.T37/T46); [9]): 51%
- Time for which p4E-BP1 inhibition was sustained (mTORC1 (p4E-BP1.T37/T46); postdose): at least 5 hrs
